The target of experiment [1] is Delta-type opioid receptor (Rattus norvegicus, UniProt P33533). Nature of the experiment: Compound was evaluated for the inhibition of [3H]DSLET([[3H]D-Ser2,Leu5,Thr6]enkephalin binding to Opioid receptor delta 1 in rat brain homogenates. The experiment is classed as tissue-based.
In experiment [2] the target is Mu-type opioid receptor (Rattus norvegicus, UniProt P33535). Nature of the experiment: Compound was evaluated for the inhibition of [3H]DAGO([[3H]D-Ala,MePhe4,Glyol5]enkephalin) binding to mu sites in rat brain homogenates. The format is tissue-based.
For experiment [3], the target named is Kappa-type opioid receptor (Cavia porcellus) (UniProt P41144). As to the kind of experiment: Hill coefficient value was measured against Opioid receptor kappa 1 in guinea pig cerebellum membrane homogenates. The format is cell membranes.
Experiment [4] relates to Delta-type opioid receptor. As to the kind of experiment: Receptor selectivity index is the ratio of the apparent KI at delta opioid receptor over the apparent KI at the highest affinity site. Summed up: (§1)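 RSI is the apparent KI at the given site divided by the apparent KI at the highest-affinity site. KI values come from [3H]DAGO (μ) and [3H]DSLET (δ) binding in rat brain membranes and [3H]bremazocine (κ) binding in guinea pig cerebellum membranes, all at 25 °C with peptidase inhibitors.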

Experiment [5] concerns the target Mu-type opioid receptor (Rattus norvegicus) (UniProt P33535). As to the kind of experiment: Hill coefficient value was measured against mu sites in rat brain homogenates. The format is tissue-based.
The species entered for experiment [6] is Cavia porcellus. Nature of the experiment: The compound was evaluated for the antagonistic activity against dynorphin A in guinea pig ileum. The experiment is classed as functional. Summed up:
(§2)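 Isolated electrically stimulated organ (guinea pig ileum myenteric plexus-longitudinal muscle; rabbit vas deferens), run with a peptidase-inhibitor mixture, twitch contractions recorded. In the antagonism test, the peptide concentration was set to depress the twitch by 20-40%. Analogue tested up to 10 μM. Ke is the concentration reducing the effect of a double dynorphin A dose to that of a single dose. Mean ± SEM of at least four independent measurements.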

Experiment [7] addresses Delta-type opioid receptor (Rattus norvegicus) (UniProt P33533). Nature of the experiment: Hill coefficient value was measured against delta sites in rat brain homogenates. The format is tissue-based.
For experiment [8], the target named is T1, Kappa-type opioid receptor (Homo sapiens, UniProt P41145). Nature of the experiment: Receptor selectivity index is the ratio of the apparent KI at kappa opioid receptor over the apparent KI at the highest affinity site. Summed up: as §1
Experiment [9] has as its target Kappa-type opioid receptor (Cavia porcellus, UniProt P41144). Nature of the experiment: Compound was evaluated for the inhibition of [3H]bremazocine binding to Opioid receptor kappa 1 in guinea pig cerebellum membrane homogenates. The experiment is classed as cell membranes. Summed up:
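Guinea pig cerebellum crude membranes were incubated with [3H]bremazocine (0.5 nM) at 25 °C for 60 min with peptidase inhibitors. Values are the mean ± SEM of at least three independent observations.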

For a further experiment, the species on record is Oryctolagus cuniculus. As to the kind of experiment: The compound was evaluated for the antagonistic activity in rabbit vas deferens. The format is functional. Summed up: as §2
In experiment [10] the target is T1, Kappa-type opioid receptor. Nature of the experiment: Compound was evaluated for the agonistic activity against Opioid receptor kappa 1 in rabbit vas deferens. The experiment is classed as functional, Oryctolagus cuniculus. The conditions noted are these: target entry is the homologue from another species. Summed up:
(§3)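 Isolated organs (guinea pig ileum myenteric plexus-longitudinal muscle, hamster vas deferens, rabbit vas deferens) were electrically stimulated, and inhibition of the evoked twitch contractions was recorded. The bath held a peptidase inhibitor mixture. Peptides were tested up to 10 μM.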

The target of experiment [11] is Mu-type opioid receptor (Cavia porcellus, UniProt P97266). Nature of the experiment: Compound was evaluated for the agonistic activity against Opioid receptor mu 1 in guinea pig ileum. The format is functional, tissue-based. Summed up:
as §3

For experiment [12], the species on record is Cavia porcellus. Nature of the experiment: The compound was evaluated for the antagonistic activity against DAGO (mu-receptor) in guinea pig ileum. The experiment is classed as functional.
Another experiment relates to Cricetinae gen. sp. Nature of the experiment: The compound was evaluated for the antagonistic activity in hamster vas deferens. The experiment is classed as functional, Cricetulus griseus. Summed up: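 Agonist concentration chosen to depress twitch height by 20-40%. Ke is the peptide concentration that reduces the effect of a double agonist dose to that of a single dose. Peptide tested up to 10 μM. At least four independent measurements.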

As usually defined, the Ki is a dissociation constant, usually derived from enzyme kinetics or from competition with a known ligand. High values mean lower affinity, low ones higher affinity. Usually Hill coefficient stands for a measure of the steepness of the concentration-response curve. The IC50 is the midpoint of a concentration-inhibition curve.

Sequence of Delta-type opioid receptor (Rattus norvegicus) (P33533 whole entry): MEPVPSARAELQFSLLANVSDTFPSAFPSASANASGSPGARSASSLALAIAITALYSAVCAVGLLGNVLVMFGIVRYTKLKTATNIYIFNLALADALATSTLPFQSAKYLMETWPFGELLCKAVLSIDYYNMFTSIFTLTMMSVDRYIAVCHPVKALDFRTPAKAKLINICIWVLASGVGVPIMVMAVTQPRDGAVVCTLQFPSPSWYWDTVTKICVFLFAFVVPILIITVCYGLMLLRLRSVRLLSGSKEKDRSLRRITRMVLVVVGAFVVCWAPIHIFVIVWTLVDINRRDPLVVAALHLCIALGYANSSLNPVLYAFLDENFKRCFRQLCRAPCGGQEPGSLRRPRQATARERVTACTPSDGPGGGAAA
Sequence of Delta-type opioid receptor (Rattus norvegicus, UniProt P33533) (P33533 whole entry): as above
Sequence of Mu-type opioid receptor (Cavia porcellus, UniProt P97266) (P97266 whole entry): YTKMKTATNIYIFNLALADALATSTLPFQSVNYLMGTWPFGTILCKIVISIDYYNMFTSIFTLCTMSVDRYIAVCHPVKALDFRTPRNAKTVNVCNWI
Sequence of Mu-type opioid receptor (Rattus norvegicus, UniProt P33535) (P33535 whole entry): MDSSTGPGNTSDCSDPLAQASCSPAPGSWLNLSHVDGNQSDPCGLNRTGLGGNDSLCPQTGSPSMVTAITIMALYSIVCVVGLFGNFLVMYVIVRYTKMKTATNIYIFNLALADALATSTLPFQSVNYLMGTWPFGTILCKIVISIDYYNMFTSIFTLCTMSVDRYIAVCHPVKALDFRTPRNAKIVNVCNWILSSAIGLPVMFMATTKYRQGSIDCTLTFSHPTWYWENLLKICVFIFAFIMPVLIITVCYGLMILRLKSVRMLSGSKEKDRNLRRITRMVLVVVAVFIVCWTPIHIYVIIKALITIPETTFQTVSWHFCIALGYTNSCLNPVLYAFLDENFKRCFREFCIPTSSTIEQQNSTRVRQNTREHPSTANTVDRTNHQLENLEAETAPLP
Sequence of Mu-type opioid receptor (Rattus norvegicus) (P33535 whole entry): as above
Sequence of Kappa-type opioid receptor (Cavia porcellus, UniProt P41144) (P41144 whole entry): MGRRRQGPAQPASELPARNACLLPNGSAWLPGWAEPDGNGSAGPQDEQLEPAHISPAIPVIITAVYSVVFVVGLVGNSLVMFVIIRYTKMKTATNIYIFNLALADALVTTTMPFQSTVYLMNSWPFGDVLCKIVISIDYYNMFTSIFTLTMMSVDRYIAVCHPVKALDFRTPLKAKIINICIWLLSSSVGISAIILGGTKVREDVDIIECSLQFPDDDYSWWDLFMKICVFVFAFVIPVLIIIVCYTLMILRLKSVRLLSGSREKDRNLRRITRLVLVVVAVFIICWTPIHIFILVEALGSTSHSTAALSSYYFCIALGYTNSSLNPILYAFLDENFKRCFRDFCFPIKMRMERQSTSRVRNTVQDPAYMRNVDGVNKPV
Sequence of Kappa-type opioid receptor (Cavia porcellus) (P41144 whole entry): as above
T1 sequence (P41145 whole entry): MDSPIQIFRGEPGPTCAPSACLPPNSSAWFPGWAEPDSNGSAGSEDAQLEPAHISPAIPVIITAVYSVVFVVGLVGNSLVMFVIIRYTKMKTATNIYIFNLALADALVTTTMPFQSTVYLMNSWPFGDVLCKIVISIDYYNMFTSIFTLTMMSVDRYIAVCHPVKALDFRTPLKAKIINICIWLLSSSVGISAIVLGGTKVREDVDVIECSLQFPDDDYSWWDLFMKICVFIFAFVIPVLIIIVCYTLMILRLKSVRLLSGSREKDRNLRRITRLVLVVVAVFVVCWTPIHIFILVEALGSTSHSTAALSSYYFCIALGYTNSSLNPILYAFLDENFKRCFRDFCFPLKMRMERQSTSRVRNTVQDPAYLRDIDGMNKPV

For the compound `CC(C)C[C@H](NC(=O)[C@H](Cc1ccccc1)NC(=O)CNC(=O)[C@@H](Cc1c[nH]c2ccccc12)NC(=O)[C@@H](N)Cc1ccc(O)cc1)C(=O)N[C@@H](CCCN=C(N)N)C(=O)N[C@@H](CCCN=C(N)N)C(=O)N[C@H](Cc1c[nH]c2ccccc12)C(=O)N[C@@H](CCCN=C(N)N)C(=O)N1CCC[C@@H]1C(=O)N[C@@H](CCCCN)C(=O)O`, the figures for the Ki (in experiment [1]; on Mu-type opioid receptor [2]; in [9]) were 561 nM, 103 nM and 153 nM, respectively. Also, the Hill coefficient in experiment [3] was found to be 0.83; in [5], 1.15; in experiment [7], 0.72. The Ratio in experiment [4] turned out to be 5.5; in [8], 1.5. Moreover, the Ke turned out to be 206 nM in the experiment filed under Cavia porcellus [6] and 433 nM in the experiment listed under Oryctolagus cuniculus. Moreover, the IC50 is above 10000 nM in experiment [10] and 8890 nM at Mu-type opioid receptor [11].
On to `CC(C)C[C@H](NC(=O)[C@@H](Cc1c[nH]c2ccccc12)NC(=O)CNC(=O)CNC(=O)[C@@H](N)Cc1ccc(O)cc1)C(=O)N[C@@H](CCCN=C(N)N)C(=O)N[C@@H](CCCN=C(N)N)C(=O)N[C@H](Cc1c[nH]c2ccccc12)C(=O)N[C@@H](CCCN=C(N)N)C(=O)N1CCC[C@@H]1C(=O)N[C@@H](CCCCN)C(=O)O`, for which the results for the Ki (in [1]; on Mu-type opioid receptor [2]; in [9]) were 631 nM, 142 nM and 73 nM, respectively. Besides, the Hill coefficient in [3] worked out at 0.85; in experiment [5], 1.06; in experiment [7], 0.92. Further, the figures for the Ratio in experiment [4] and in experiment [8] were 8.6 and 1, respectively. In addition, the results for the Ke in the experiment listed under Cavia porcellus [6], in the experiment filed under Oryctolagus cuniculus and in the experiment listed under Cavia porcellus [12] were 606 nM, 1432 nM and 249 nM, respectively. For the same compound, the IC50 (in experiment [10]; at Mu-type opioid receptor [11]) was above 10000 nM throughout.
Consider `CC[C@H](C)[C@H](NC(=O)[C@H](CCCN=C(N)N)NC(=O)[C@H](CCCN=C(N)N)NC(=O)[C@H](CC(C)C)NC(=O)[C@H](Cc1ccccc1)NC(=O)CNC(=O)CNC(=O)[C@@H](N)Cc1ccc(O)cc1)C(=O)N[C@@H](CCCN=C(N)N)C(=O)N1CCC[C@H]1C(=O)N[C@@H](CCCCN)C(=O)N[C@@H](CC(C)C)C(=O)N[C@@H](CCCCN)C(=O)N[C@@H](Cc1c[nH]c2ccccc12)C(=O)N[C@@H](CC(=O)O)C(=O)N[C@@H](CC(N)=O)C(=O)N[C@@H](CCC(=O)O)C(=O)O`, for which, in experiment [3], the Hill coefficient is 0.79.
For `CC(C)C[C@H](NC(=O)[C@H](Cc1ccccc1)NC(=O)[C@@H](Cc1c[nH]c2ccccc12)NC(=O)CNC(=O)[C@@H](N)Cc1ccc(O)cc1)C(=O)N[C@@H](CCCN=C(N)N)C(=O)N[C@@H](CCCN=C(N)N)C(=O)N[C@H](Cc1c[nH]c2ccccc12)C(=O)N[C@@H](CCCN=C(N)N)C(=O)N1CCC[C@@H]1C(=O)N[C@@H](CCCCN)C(=O)O`, the figures for the Ki (in experiment [1]; at Mu-type opioid receptor [2]; in experiment [9]) were 1040 nM, 327 nM and 19.6 nM, respectively. The Hill coefficient in experiment [3] stood at 1.03; in experiment [5], 1.31; in [7], 1.07. Besides, the Ratio amounted to 53 in experiment [4] and 1 in experiment [8]. Besides, the Ke in the experiment filed under Cavia porcellus [6] is given as 10.3 nM; with Cricetinae gen. sp., 1127 nM; in the experiment filed under Oryctolagus cuniculus it was 1127 nM; in the experiment filed under Cavia porcellus [12], 40.5 nM. Besides, the IC50 was above 10000 nM in experiment [10] and 222 nM at Mu-type opioid receptor [11].
In [9], `CC[C@H](C)[C@H](NC(=O)[C@H](CCCNC(=N)N)NC(=O)[C@H](CCCNC(=N)N)NC(=O)[C@H](CC(C)C)NC(=O)[C@H](Cc1ccccc1)NC(=O)CNC(=O)CNC(=O)[C@@H](N)Cc1ccc(O)cc1)C(=O)N[C@@H](CCCNC(=N)N)C(=O)N1CCC[C@H]1C(=O)N[C@@H](CCCCN)C(=O)N[C@@H](CC(C)C)C(=O)N[C@@H](CCCCN)C(=O)N[C@@H](Cc1c[nH]c2ccccc12)C(=O)N[C@@H](CC(=O)O)C(=O)N[C@@H](CC(N)=O)C(=O)N[C@@H](CCC(N)=O)C(=O)O` came in with a Ki of 0.23 nM.
For the compound `NCCCC[C@H](NC(=O)[C@H]1CCCN1C(=O)[C@H](CCCN=C(N)N)NC(=O)[C@@H](Cc1c[nH]c2ccccc12)NC(=O)[C@H](CCCN=C(N)N)NC(=O)[C@H](CCCN=C(N)N)NC(=O)[C@@H](Cc1c[nH]c2ccccc12)NC(=O)[C@H](Cc1ccccc1)NC(=O)CNC(=O)CNC(=O)[C@@H](N)Cc1ccc(O)cc1)C(=O)O`, the Ki in experiment [1] came to 303 nM; at Mu-type opioid receptor [2], 20.3 nM; in [9], 20.6 nM. Further, the results for the Hill coefficient in experiment [3], in experiment [5] and in experiment [7] were 0.96, 1.23 and 0.9, respectively. The Ratio in experiment [4] stood at 15; in [8] it was 1. In addition, the results for the Ke in the experiment filed under Oryctolagus cuniculus and in the experiment listed under Cavia porcellus [12] were 199 nM and 13.9 nM, respectively. Besides, the IC50 is above 10000 nM in experiment [10] and 69 nM at Mu-type opioid receptor [11].
For `CC(C)C[C@H](NC(=O)[C@H](Cc1ccccc1)NC(=O)CNC(=O)CNC(=O)[C@@H](N)Cc1ccc(O)cc1)C(=O)N[C@@H](CCCN=C(N)N)C(=O)N[C@@H](CCCN=C(N)N)C(=O)N[C@H](Cc1c[nH]c2ccccc12)C(=O)N[C@@H](CCCN=C(N)N)C(=O)N1CCC[C@@H]1C(=O)N[C@@H](CCCCN)C(=O)O`, the inhibitory constant (Ki) came to 5.43 nM in experiment [1], 0.58 nM at Mu-type opioid receptor [2] and 0.049 nM in experiment [9]. Besides, the Hill coefficient in experiment [3] amounted to 1; in experiment [5], 0.86; in experiment [7] it was 0.98. The Ratio in experiment [4] turned out to be 110; in experiment [8], 1. The half-inhibitory concentration (IC50) was 12.8 nM in experiment [10] and 2.84 nM at Mu-type opioid receptor [11].
On to `CC(C)C[C@H](NC(=O)[C@@H](Cc1c[nH]c2ccccc12)NC(=O)CNC(=O)[C@@H](Cc1c[nH]c2ccccc12)NC(=O)[C@@H](N)Cc1ccc(O)cc1)C(=O)N[C@@H](CCCN=C(N)N)C(=O)N[C@@H](CCCN=C(N)N)C(=O)N[C@H](Cc1c[nH]c2ccccc12)C(=O)N[C@@H](CCCN=C(N)N)C(=O)N1CCC[C@@H]1C(=O)N[C@@H](CCCCN)C(=O)O`, for which the Ki was 134 nM in [1], 51.5 nM at Mu-type opioid receptor [2] and 23.8 nM in [9]. Moreover, the Hill coefficient in [3] came out at 0.85; in experiment [5], 0.89; in experiment [7] it was 0.86. Moreover, the Ratio in experiment [4] turned out to be 5.6; in experiment [8], 1. Moreover, the Ke in the experiment listed under Cavia porcellus [6] stood at 61 nM; in the experiment listed under Oryctolagus cuniculus, 293 nM; in the experiment listed under Cavia porcellus [12] it was 83 nM. Further, the IC50 (in experiment [10]; at Mu-type opioid receptor [11]) was above 10000 nM in each case.
Turning to `CC[C@H](C)[C@H](NC(=O)[C@H](CCCNC(=N)N)NC(=O)[C@H](CCCNC(=N)N)NC(=O)[C@H](CC(C)C)NC(=O)[C@H](Cc1ccccc1)NC(=O)CNC(=O)CNC(=O)[C@@H](N)Cc1ccc(O)cc1)C(=O)N[C@@H](CCCNC(=N)N)C(=O)N1CCC[C@H]1C(=O)N[C@@H](CCCCN)C(=O)O` [DYNORPHIN A (1-11)], in [10], the IC50 turned out to be 13.1 nM.
On the same count and under the same terms, the same measure for `CC[C@H](C)[C@H](NC(=O)[C@H](CCCN=C(N)N)NC(=O)[C@H](CCCN=C(N)N)NC(=O)[C@H](CC(C)C)NC(=O)[C@H](Cc1ccccc1)NC(=O)CNC(=O)CNC(=O)[C@@H](N)Cc1ccc(O)cc1)C(=O)N[C@@H](CCCN=C(N)N)C(=O)N1CCC[C@@H]1C(=O)N[C@@H](CCCCN)C(=O)O`: 12.1 nM.

(Values after ChEMBL document CHEMBL1123230, “Synthesis and biological activities of dynorphin A analogues with opioid antagonist properties” (J Med Chem, 1986).)
